High-throughput results (PubChem)
PMI activator = activators of human PMI, primary screen, biochemical, fluorescence intensity, near-Km mannose 6-phosphate; activation factor at 20 µM; Mannose-6-phosphate isomerase (Homo sapiens), P34949; purified human PMI, coupled resazurin fluorescence, 20 min; active compounds read high; 1 = vehicle control, 0 substrate-free wells; 190,000 compounds, 0.005% hits;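 active = activation factor of 2 or more at 20 µM, relative to plate controls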
Target sequence (P34949 whole entry, looked up): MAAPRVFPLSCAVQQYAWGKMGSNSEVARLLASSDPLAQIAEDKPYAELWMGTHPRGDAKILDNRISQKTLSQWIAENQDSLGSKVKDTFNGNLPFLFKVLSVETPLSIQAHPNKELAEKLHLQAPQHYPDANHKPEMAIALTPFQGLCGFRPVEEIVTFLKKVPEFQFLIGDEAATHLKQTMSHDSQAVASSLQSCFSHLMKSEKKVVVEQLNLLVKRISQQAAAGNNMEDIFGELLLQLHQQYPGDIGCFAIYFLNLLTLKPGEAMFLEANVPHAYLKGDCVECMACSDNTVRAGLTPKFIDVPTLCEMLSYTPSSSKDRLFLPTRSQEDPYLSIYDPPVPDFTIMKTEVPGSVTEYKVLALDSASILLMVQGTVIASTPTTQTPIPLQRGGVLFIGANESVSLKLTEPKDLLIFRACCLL
Diaph act CS = compounds boosting diaphorase resazurin reduction – biochemical, uHTS, resorufin fluorescence, counter-screen for diaphorase-coupled primary assays, primary screen; activation factor at 20 µM; Diaphorase/resazurin coupled assay, 16 min; active compounds read high; 1 = vehicle wells, 0 = NADH-free wells; AID 1229, 2008; 190,000 compounds, 0.005% hits;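 active = diaphorase activity raised at least twofold by the compound at 20 µM; inactive = activation factor below 2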
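Material: purified diaphorase enzyme from Clostridium kluyveri / Medium: HEPES pH 7.4 buffer with MgCl2 and Tween 20 / Schedule: enzyme reaction of 16 min at room temperature / Measured by: resorufin fluorescence, excitation 544 nm, emission 590 nm / Evaluation: rise in resorufin formation, marking diaphorase activation or chemical reduction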
PMI act hi M6P = human PMI activators, high substrate, primary screen, biochemical, fluorescence intensity, near-saturating mannose 6-phosphate. Mannose-6-phosphate isomerase (Homo sapiens), P34949. activation factor at 20 µM. coupled PMI enzyme assay, resazurin fluorescence, 20 min; active compounds read high; 1 = untreated enzyme, 0 = substrate-free blank. 190,000 compounds, 0.34% hits. AID 1216, 2008;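 active = activation factor of 2 or more at 20 µM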
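Test system – human PMI in coupled enzyme assay · Timing – 20 min incubation at room temperature · Detection – Diaphorase-driven resazurin-to-resorufin fluorescence, excitation 544, emission 590 nm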
WT yeast gro inh = growth inhibition of WT strain, primary screen, mitochondrial fusion inhibitor project, WT and mutant strains, chemical genetic | mitochondrial fusion phenotypic screen | inhibition, % at 10 µM | 190,000 compounds, 2.1% hits | AID 1362, 2008; in the data active = inhibition above about 58%; tested in S. cerevisiae
L major viab = Leishmania major promastigote growth inhibition, primary screen; Leishmania major promastigotes, resazurin fluorescence viability; inhibition, % at 10 µM; 200,000 compounds, 9% hits; AID 1063, 2008; in the data active = inhibition above about 50%;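 note: promastigotes grown with compound for 44 hours at 28 °C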
* hit, by the source's call. Rows were chosen to be rich in hits. Some 10% of all compounds tested hit in one or more screens of this group.

SMILES | PMI activator | Diaph act CS | PMI act hi M6P | WT yeast gro inh | L major viab
CC1=CN2C(=N)/C(=C/c3ccc(Sc4ccc(C)cc4)o3)C(=O)N=C2S1 | 0.9 | 0.9 | 0.9 | 77* | -3
CC(=O)n1cc([C@H]2C=C(C(=O)Nc3ccccc3)O[C@@H](OCCCCO)C2)c2ccccc21 | 0.9 | 0.7 | 0.9 | 6 | 54*
Cn1c(N)c(C(=O)CSc2nc(N)cc(N)n2)c(=O)n(C)c1=O | 1.1 | 1 | 1.1 | 2 | 0
CNc1nc(Cl)nc(Nc2ccccc2)n1 | 1.2 | 1.1 | 1.1 | -2 | -2
C(=C\c1ccccc1)/C=N/N1CCN(Cc2ccccc2)CC1 | 0.9 | 0.9 | 0.9 | 27 | 0
COC(=O)c1ccc(NC(=O)C(=O)N2CCN(C(=S)NCCc3ccccc3)CC2)cc1 | 0.9 | 0.8 | 0.9 | 26 | 72*
CC(C)(O)C#Cc1ccc(C(=O)NC(CCCNC(N)=O)C(=O)O)s1 (stereo not given) | 1 | 1.1 | 1 | -6 | 0
Cc1ccc(NC(=S)N(CCCN(C)C)Cc2cc3cc4c(cc3[nH]c2=O)OCO4)c(C)c1 | 1 | 0.9 | 1 | 7 | 4
CCN(CC)CCCOc1ccc(Cl)c(Cl)c1 | 1 | 0.8 | 1 | 2 | 83*
CCOC(=O)CSc1nc(=O)n2cc(C)ccc2n1 | 1 | 0.9 | 0.9 | -7 | -9
CC1(C)C(=O)Nc2ccccc2N1C(=O)COC(=O)c1ccc(Cl)c(S(=O)(=O)NCc2ccccc2)c1 | 0.9 | 0.8 | 1 | 16 | 99*
C=C(C)COc1ccc2oc(C)c(C(=O)OCCOC)c2c1 | 1 | 0.8 | 0.9 | -17 | -4
Cc1c(CCOC(=O)C23CC4CC(CC(C4)C2)C3)sc[n+]1Cc1ccccc1 | 0.9 | 1 | 0.9 | -3 | 98*
O=c1cc[nH]c2ccc([N+](=O)[O-])cc12 | 1.1 | 0.8 | 1 | -13 | 14
O=C(N[C@@H](Cc1ccccc1)c1nc2ccccc2[nH]1)c1cc([N+](=O)[O-])ccc1Cl | 1.1 | 0.9 | 1 | -6 | 89*
c1ccc(CN2CCN(c3ncnc4c3[nH]c3ccccc34)CC2)cc1 | 0.8 | 0.9 | 0.9 | 7 | 89*
CCCCOC(=O)/C(=C\c1ccc([N+](=O)[O-])o1)NC(=O)c1ccccc1 | 1.3 | 0.9 | 1.2 | -14 | 83*
O=C(CCCOc1ccc(Cl)cc1Cl)N/N=C/c1cccc([N+](=O)[O-])c1 | 0.9 | 0.9 | 1 | -3 | 0
Cc1ccc(-c2nnc3sc(C4COc5ccccc5O4)nn23)cc1 (stereo not given) | 1 | 0.8 | 1 | 75* | -5
Cc1ccccc1NC(=O)N1CCCC(c2nc(-c3ccc(C(C)C)cc3)no2)C1 (stereo not given) | 0.9 | 0.8 | 0.9 | -1 | 85*
Cc1cccc(N2CCN(C3=NC(=O)C(Cc4ccccc4)S3)CC2)c1 (stereo not given) | 0.9 | 0.9 | 0.9 | 8 | 0
CCOC(=O)c1cnc2c(cnn2C)c1NCc1ccc(OC)cc1 | 1.1 | 0.9 | 1 | 6 | 27
CC(=O)N1CCN(c2ccccc2NC(=O)COc2cc(C)ccc2C(C)C)CC1 | 0.8 | 0.8 | 0.9 | 10 | 30
CCc1ccc(N2C(=O)c3cc(N4CCOCC4)c([N+](=O)[O-])cc3C2=O)cc1 | 1.1 | 0.9 | 1.1 | 11 | -5
Cc1cc2nc(/C(C#N)=C/c3ccncc3)[nH]c2cc1C | 1 | 0.9 | 0.8 | 9 | 29
Cc1cccc(CN2CCN(C(=O)CCl)CC2)c1 | 1.1 | 0.9 | 1.1 | -14 | 100*
CCOC(=O)c1sc(N)c(C(=O)OCC)c1COC(=O)C1CC(=O)N(Cc2ccco2)C1 (stereo not given) | 0.9 | 0.8 | 1 | 2 | 1
Cc1ccccc1NC(=S)NCC1CCN(C(C)c2ccccc2)C1 (stereo not given) | 1 | 1 | 1.1 | 3 | 76*
CCCc1nc2sc3c(c2c(=O)n1NC(=O)c1ccco1)CC(C)(C)OC3 | 0.9 | 0.8 | 0.9 | -12 | 6
